# Measurements reported in publication PMC4276534 (ChemMedChem, 2014).
# Tests used:
# MrgX1 [1] = target: T1, MrgX1 (Homo sapiens, UniProt Q96LB2); assay: Ca2+ imaging assay on MrgX1-expressing HEK293 cells; type: cell-based
# Summary of the method: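 Ca2+ imaging in HEK293 cells expressing MrgX1, read as relative fluorescence units. Test compound was titrated alone and with a submaximal BAM8-22 level (10 nM). EC50 came from dose-response curve fitting and was not determined when Emax was <50%. Emax is given as % of a reference analogue. Three repeat experiments, mean±SEM.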
# MrgX1 [2] = target: T1, MrgX1; assay: HTS triple addition screen for MrgX1 positive allosteric modulators; type: cell-based; conditions: read-out: MrgX1 EC50; HTS screen value; HEK293 cell line stably expressing MrgX1
# [3] = Intrinsic clearance in human hepatic microsomes; type: in vitro ADME
# [4] = Intrinsic clearance in rat hepatic microsomes; type: in vitro ADME
# [5] = Plasma protein binding by equilibrium dialysis, human; type: in vitro ADME; conditions: free fraction
# [6] = Plasma protein binding by equilibrium dialysis, rat; type: in vitro ADME; conditions: free fraction
# [7] = test system: 68 GPCR's, ion channels and transporters; assay: EuroFin's Lead Profiling Screen binding assay panel; conditions: 10 μM
# T1 sequence (Q96LB2 whole entry): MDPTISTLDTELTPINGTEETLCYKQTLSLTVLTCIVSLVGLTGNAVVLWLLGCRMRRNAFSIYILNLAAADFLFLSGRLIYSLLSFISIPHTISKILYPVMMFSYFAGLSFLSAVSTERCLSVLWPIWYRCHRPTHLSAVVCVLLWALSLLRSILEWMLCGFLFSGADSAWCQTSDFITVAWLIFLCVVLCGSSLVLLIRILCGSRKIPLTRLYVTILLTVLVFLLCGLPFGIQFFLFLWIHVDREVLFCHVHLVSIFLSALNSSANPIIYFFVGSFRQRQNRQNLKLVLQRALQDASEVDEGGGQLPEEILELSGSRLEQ
compound,measurement,setting,value
"H-VGRPEWWMDYQKRYG-OH [BAM8-22, reference compound]",EC50,"MrgX1 [1]; EC50 of BAM8-22 on MrgX1, with ML382",2.9 nM
same,EC50,"MrgX1 [1]; EC50 of BAM8-22 on MrgX1, without ML382",18.7 nM
CCOc1ccccc1NC(=O)c1ccccc1NS(C)(=O)=O [SID 4258711],EC50,MrgX1 [2],96 nM
CSc1ccccc1NC(=O)c1ccccc1N(C)S(C)(=O)=O [SID 4262381],EC50,MrgX1 [2],329 nM
"CCOc1ccccc1NC(=O)c1ccccc1NS(=O)(=O)C1CC1 [4l, 2-(cyclopropanesulfonamido)-N-(2-ethoxyphenyl)benzamide]","Human CLHEP, Microsome Predicted Hepatic Clearance",[3],15.7 mL/min/kg
same,"Rat CLHEP, Microsome Predicted Hepatic Clearance",[4],65.7 mL/min/kg
same,"Human PPB, Percent Free Compound in Plasma",[5],0.4%
same,"Rat PPB, Percent Free Compound in Plasma",[6],1.7%
same,Inhibition of radio ligand binding >50% in panel of 68 targets,[7],did not inhibit 67 of the 68 targets
same,Activation of MrgX1 (agonistic activity),MrgX1 [1]; in the absence of BAM8-22,does not activate MrgX1
same,Effect on the EMax of BAM8-22,MrgX1 [1]; maximum concentration of BAM8-22 used,does not affect the EMax of BAM8-22
same,Emax as % of standard compound (4i),"MrgX1 [1]; normalized to the positive control (4i, 100%)",195 ± 8%
same,EC50,"MrgX1 [1]; read-out: MrgX1 EC50, Table 3, alkylsulfonamides, in presence of BAM8-22",190 ± 60 nM
